Assay results from ChEMBL document CHEMBL1124717, “Structural requirements for agonist actions at the benzodiazepine receptor: studies with analogues of 6-(benzyloxy)-4-(methoxymethyl)-beta-carboline-3-carboxylic acid ethyl ester” (J Med Chem, 1990).

Key:
[1] = molecular target: GABA-A receptor; anion channel; assay: In vitro inhibition of [3H]flunitrazepam binding to GABA-A Benzodiazepine receptor of rat cerebral cortex membranes; type: cell membranes, Membrane
Summary of the method: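 Washed rat cerebral cortex membranes (adult male Sprague-Dawley, 175–250 g) in 50 mM Tris-HCl pH 7.4, three wash spins at 20000g. Incubated with [3H]flunitrazepam (final 0.9–1.1 nM) and six to eight inhibitor concentrations for 120 min at 4 °C, then filtered. Nonspecific binding defined with Ro 15-1788 (10 μM). IC50 from sigmoid fit; mean of at least two determinations.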

[2] = Partition coefficient (logP); type: physicochemical; conditions: octanol/water
Mus musculus = assay: In vivo anticonvulsant activity was determined in male NIH/Swiss mice after intraperitoneal administration; Antagonist; type: functional, organism-based
Summary of the method: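 Male NIH/Swiss mice (20–25 g) dosed ip with drug in 20% diluted Emulphor/80% saline, or vehicle. Antagonism run in groups of 10: test agent at various doses, diazepam (2.5 mg/kg) 15 min later, then PTZ challenge (80 mg/kg) after another 15 min. Seizures scored over 15 min. EC50 read graphically from percent convulsions versus log dose.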

IC50 [1] [nM] | Structure (SMILES) | logP [2] | EC50 (Mus musculus) [mg/kg]
0.9 | CCOC(=O)c1[nH]cc2nc3ccc(O)cc3c-2c1COC | 1.44 | 
0.5 | CCOC(=O)c1[nH]cc2nc3ccc(OC)cc3c-2c1COC |  | 1.25
8.9 | CCOC(=O)c1cc2c3cc(OCc4ccccc4)ccc3nc-2c[nH]1 |  | 
> 5000 | CCOC(=O)c1ncc2c(c1CC)c1cc(OCc3ccccc3)ccc1n2C |  | 
> 5000 | CCOC(=O)c1cc2c3cc(OCc4ccccc4)ccc3n(C)c2cn1 |  | 
22 | CCOC(=O)c1[nH]cc2nc3ccc(OCc4ccccc4)cc3c-2c1CC |  | 
945 | CCOC(=O)c1ncc2c(c1COC)c1cc(OCc3ccccc3)ccc1n2C |  | 

Structure (SMILES) | IC50 [1] [nM] | logP [2] | EC50 (Mus musculus) [mg/kg]
CCOC(=O)c1ncc2[nH]c3ccc(OCc4ccccc4)cc3c2c1COC | 1 | 3.97 | 
CCOC(=O)c1ncc2[nH]c3ccccc3c2c1COC | 2.3 |  | 15
